Consider two molecules from PMC5947295 (Clinical Pharmacology in Drug Development, 2018).

The conditions of data set [1]: phase 2, small number of subjects; cited from earlier work.
Data set [2] deals with plasma, cerebrospinal fluid (CSF), and brain Aβ1–40, Aβ1–42, and sAPPβ concentrations. Particulars: mouse; cited from earlier work.
For data set [3] the following is noted: elderly healthy subjects and patients with mild to moderate AD, up to 750 mg single dose or 150 mg multiple dose; cited from earlier work.
A further data set is described as follows: Caco-2 permeability. Particulars: human. In kind it is in vitro ADME. A general note: Passage across Caco-2 layers is used to estimate intestinal permeability.
The next data set concerns plasma Aβ peptides. Particulars: single dose at the highest dose studied, SAD study; cited from earlier work.
A further data set relates to Caco‐2. Particulars: cited from earlier work.
For data set [4] the following is noted: cited from earlier work; for Cmax: single 150‐mg dose.
Data set [5] is described as follows: Phase 1 randomized 3-period crossover relative bioavailability study, plasma PK. Type of data set: in vivo. As to conditions: both, human, po, 50 mg.
The conditions of data set [6]: single oral dose of [14C]‐lanabecestat; cited from earlier work.
The subject of data set [7] is plasma, cerebrospinal fluid (CSF), and brain Aβ1–40, Aβ1–42, and sAPPβ concentrations. Particulars: dog; cited from earlier work.
The subject of data set [8] is BACE1. As to conditions: read-out: In vitro 50% inhibitory concentration (IC50) for BACE1; cited from earlier work.
For data set [9], the system named is plasma, cerebrospinal fluid (CSF), and brain Aβ1–40, Aβ1–42, and sAPPβ concentrations. Particulars: guinea pig; cited from earlier work.
For data set [10], the system named is BACE1. As to conditions: in vitro; cited from earlier work.
The test system of data set [11] is plasma and CSF Aβ peptides. As to conditions: once‐weekly (70‐mg) dosing schedule; cited from earlier work.
Data set [12] is described as follows: Safety and tolerability monitoring in the crossover study. As to conditions: healthy subjects. In kind it is in vivo, human. The gist of the method:
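Single oral 50 mg dose on days 1, 8 and 15 as 10 mL solution (5 mg/mL), tablet A or tablet B, with 7–10-day washout. Dosed after an overnight fast with 240 mL water, fasted to 4 h postdose. AEs, hematology, chemistry (ALT, AST, ALP), urinalysis, vitals, ECG, physical/neurological examination and C-SSRS were monitored throughout.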

Setting [13] is: single 50 mg dose, safety set n = 16.

Molecules are shown by their SMILES. pIC50: −log10 of the molar value. Where two headings read alike, the source gives them in different places.

A word on the Papp: it is a coefficient for how fast a substance crosses the barrier. Low values mean poor permeation, high ones ready permeation. The Cmax is the peak of the concentration-time curve. As usually defined, the half-life is the time needed for the level to fall by half in the phase considered. Lower therefore signals fast loss.

With `NC1=N[C@@]2(c3cc(NC(=O)c4ccc(F)cn4)ccc3F)COC[C@H]2CS1` [LY2886721], the “Liver safety finding that terminated clinical development” value in data set [1] is given as “elevations in circulating liver‐enzyme activity”.
In the case of `CC#Cc1cncc(-c2ccc3c(c2)[C@@]2(N=C(C)C(N)=N2)[C@]2(CC[C@H](OC)CC2)C3)c1` [lanabecestat, [1r,1′R,4R]‐4‐methoxy‐5″‐methyl‐6′‐[5‐(prop‐1‐yn‐1‐yl)pyridin‐3‐yl]‐3′H‐dispiro[cyclohexane‐1,2′‐indene‐1′,2″‐imidazol]‐4″‐amine], the “Plasma, CSF and brain Aβ1–40, Aβ1–42 and sAPPβ concentrations” value (“Plasma … Aβ1–42 and sAPPβ concentrations” for short) in data set [2] is on record as “robustly reduced”. In data set [3], the Safety and tolerability result is “no safety or tolerability concerns”. In “Caco-2 permeability”, the Papp was over 10 ×10⁻⁶ cm/s. Further, the “Duration of suppression of plasma Aβ peptides” value in the data set on plasma Aβ peptides was “up to 3 weeks”. The “Mean Caco‐2 apical‐to‐basolateral Papp permeability” value in the data set with Caco‐2 is reported as 34.8 × 10^‐6 cm/s. In addition, the highest concentration (Cmax) in data set [4] (fasted) is 701 ng/mL. Also, in [4] (fed), the peak concentration (Cmax) is given as 499 ng/mL. Also, in data set [4] (food intake), the “Effect of food intake on AUC” value is reported as “minimal effect” and the “tmax with food intake (later tmax)” value is about 2 h. The molecule further showed a half-life in data set [5] of about 16 h. In data set [6], the “Radioactive dose recovered in feces” value is listed as 74% and the “Radioactive dose recovered in urine” value is recorded as 25%. In data set [7], the “Plasma … Aβ1–42 and sAPPβ concentrations” value is recorded as “robustly reduced”. The pIC50 with BACE1 [8] is 9.22. In [9], the “Plasma … Aβ1–42 and sAPPβ concentrations” value is listed as “robustly reduced”. For the same molecule, the “Off‐rate from BACE1, half‐life” value with BACE1 [10] was “approximately 9 hours”. The “Suppression of plasma and CSF Aβ peptides” value in data set [11] is on record as “prolonged suppression”. Besides, the Tolerability entry in data set [12] (single 50 mg dose as solution or tablet) is reported as “well tolerated”. Moreover, the “Severity of adverse events” value in [12] (single 50 mg dose) was “mild”. The “Subjects reporting adverse events” value in data set [12] (single 50 mg dose, 16 subjects) came to 37.5%. Further, in data set [12] (setting [13]), the “Number of subjects with ≥1 TEAE” value is recorded as 6 (37.5) n (%), the “TEAE: Dizziness” value was 1 (6.3) n (%), the “TEAE: Dry skin” value was 2 (12.5) n (%) and the “TEAE: Headache” value was 2 (12.5) n (%). In [12] (setting [13]), the “TEAE: URTI” value is 1 (6.3) n (%). For the same molecule, the “Changes in liver‐related clinical chemistry parameters” value in [12] (single 50 mg doses) was “no significant changes”.
